Results reported in ChEMBL document CHEMBL1156597, “Structure-activity relationship of kahalalide F synthetic analogues” (J Med Chem, 2008).

Assays:
[1] = Cytotoxicity against human IGROV cells after 48 hrs by SRB assay; format: functional; conditions: for CC50: read-out: LC50 (the source's name)
Procedure, shortened: (§1)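 Cells grown in RPMI 1640 with 10% FBS and penicillin/streptomycin at 37 °C and 5% CO₂, trypsinized, then seeded at 5 × 10³/well. After 18 h drug-free attachment, samples in DMSO/EtOH/PBS (0.5:0.5:99) were added for 48 h continuous exposure. Cells were fixed with cold TCA (1 h, 4 °C) and stained with SRB (10 min). Tris-solubilized stain read at 490 nm. Triplicate wells, mean ± SD; GI₅₀ derived.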

[2] = test system: A549; assay: Cytotoxicity against human A549 cells after 48 hrs by SRB assay; format: functional, cell-based; conditions: Homo sapiens, A549, 48 h; for GI50: read-out: GI50; procedure, shortened: as §1
[3] = test system: LoVo; assay: Cytotoxicity against human LoVo cells after 48 hrs by SRB assay; format: functional; conditions: for CC50: read-out: LC50 (the source's name)
[4] = test system: HeLa; assay: Cytotoxicity against human HeLa cells after 48 hrs by SRB assay; format: functional; conditions: for CC50: read-out: LC50 (the source's name); procedure, shortened: as §1
[5] = Cytotoxicity against human IGROV-ET cells after 48 hrs by SRB assay; format: functional; conditions: for CC50: read-out: LC50 (the source's name); procedure, shortened: as §1
[6] = test system: SK-MEL-28; assay: Cytotoxicity against human SK-MEL-28 cells after 48 hrs by SRB assay; format: functional, cell-based; conditions: Homo sapiens, SK-MEL-28, 48 h; for GI50: read-out: GI50; for CC50: read-out: LC50 (the source's name); procedure, shortened: as §1
[7] = test system: DU-145; assay: Cytotoxicity against human DU145 cells after 48 hrs by SRB assay; format: functional, cell-based; conditions: Homo sapiens, DU-145, 48 h; for GI50: read-out: GI50; for CC50: read-out: LC50 (the source's name); procedure, shortened: as §1
[8] = test system: LoVo; assay: Cytotoxicity against human doxorubicin resistant LoVo cells after 48 hrs by SRB assay; format: functional; conditions: for CC50: read-out: LC50 (the source's name); procedure, shortened: as §1
[9] = Cytotoxicity against human HeLa-APL cells after 48 hrs by SRB assay; format: functional; procedure, shortened: as §1
[10] = test system: HT-29; assay: Cytotoxicity against human HT29 cells after 48 hrs by SRB assay; format: functional, cell-based; conditions: Homo sapiens, HT-29, 48 h; for CC50: read-out: LC50 (the source's name); procedure, shortened: as §1
[11] = test system: SK-BR-3; assay: Cytotoxicity against human SKBR3 cells after 48 hrs by SRB assay; format: functional; conditions: SK-BR-3, 48 h; for GI50: read-out: GI50; for CC50: read-out: LC50 (the source's name); procedure, shortened: as §1
[12] = test system: LNCaP; assay: Cytotoxicity against human LNcaP cells after 48 hrs by SRB assay; format: functional; conditions: for CC50: read-out: LC50 (the source's name); procedure, shortened: as §1
[13] = test system: PANC-1; assay: Cytotoxicity against human PANC1 cells after 48 hrs by SRB assay; format: functional; conditions: PANC-1, 48 h; for CC50: read-out: LC50 (the source's name); procedure, shortened: as §1
[14] = test system: K562; assay: Cytotoxicity against human K562 cells after 48 hrs by SRB assay; format: functional; conditions: K562, 48 h; for CC50: read-out: LC50 (the source's name); procedure, shortened: as §1

C/C=C1\NC(=O)[C@H](Cc2ccccc2)NC(=O)[C@@H](C(C)C)NC(=O)[C@@H]([C@H](C)CC)NC(=O)[C@H](NC(=O)[C@H](NC(=O)[C@H](CCCCN)NC(=O)[C@H]2CCCN2C(=O)[C@H](NC(=O)[C@@H](NC(=O)[C@@H](NC(=O)[C@H](NC(=O)CCCC(C)C)C(C)C)[C@@H](C)O)C(C)C)C(C)C)[C@H](C)CC)[C@H](C)OC(=O)[C@H](C(C)C)NC1=O
GI50 [1]: 568 nM | GI50 ([1]; read-out: GI50): 562 nM | CC50 [1]: 5720 nM | LC50 [2]: 1340 nM | TGI [2]: 1390 nM | GI50 [2]: 1440 nM | GI50 [3]: 426 nM | TGI [3]: 379 nM | CC50 [3]: 337 nM | GI50 [4]: 910 nM | TGI [4]: 776 nM | CC50 [4]: 883 nM | GI50 [5]: 619 nM | GI50 ([5]; read-out: GI50): 645 nM | CC50 [5]: 587 nM | TGI [6]: 1270 nM | GI50 [6]: 1470 nM | CC50 [6]: 1370 nM | TGI [7]: 2440 nM | GI50 [7]: 1290 nM | CC50 [7]: 3170 nM | GI50 [8]: 301 nM | TGI [8]: 280 nM | CC50 [8]: 36.6 nM | GI50 [9]: 512 nM | LC50 (concentration giving 50% net cell kill) [9]: 757 nM | TGI [9]: 664 nM | GI50 [10]: 521 nM | TGI [10]: 422 nM | CC50 [10]: 340 nM | TGI [11]: 366 nM | GI50 [11]: 385 nM | CC50 [11]: 351 nM | GI50 [12]: 1330 nM | TGI [12]: 1150 nM | CC50 [12]: 985 nM | GI50 [13]: 5110 nM | TGI [13]: 4550 nM | CC50 [13]: 2210 nM | GI50 [14]: 9350 nM | TGI [14]: 14700 nM | CC50 [14]: 4770 nM

C/C=C1\NC(=O)[C@H](Cc2ccccc2)NC(=O)[C@@H](C(C)C)NC(=O)[C@@H]([C@H](C)CC)NC(=O)[C@H](NC(=O)[C@H](NC(=O)[C@H](CCCN)NC(=O)[C@H]2CCCN2C(=O)[C@H](NC(=O)[C@@H](NC(=O)[C@@H](NC(=O)[C@H](NC(=O)CCCC(C)C)C(C)C)[C@@H](C)O)C(C)C)C(C)C)[C@H](C)CC)[C@H](C)OC(=O)[C@H](C(C)C)NC1=O [KAHALALIDE F]
TGI [1]: 1180 nM | GI50 ([1]; read-out: GI50): 493 nM | CC50 [1]: 3220 nM | LC50 [2]: 4520 nM | TGI [2]: 2200 nM | GI50 [2]: 1160 nM | GI50 [3]: 334 nM | TGI [3]: 614 nM | CC50 [3]: 1510 nM | GI50 [4]: 965 nM | TGI [4]: 1970 nM | CC50 [4]: 4730 nM | TGI [5]: 1300 nM | GI50 ([5]; read-out: GI50): 550 nM | CC50 [5]: 3280 nM | TGI [6]: 2260 nM | GI50 [6]: 1190 nM | CC50 [6]: 4500 nM | TGI [7]: 1720 nM | GI50 [7]: 931 nM | CC50 [7]: 3720 nM | GI50 [8]: 299 nM | TGI [8]: 485 nM | CC50 [8]: 1470 nM | GI50 [9]: 975 nM | LC50 (concentration giving 50% net cell kill) [9]: 4290 nM | TGI [9]: 2020 nM | GI50 [10]: 432 nM | TGI [10]: 915 nM | CC50 [10]: 2240 nM | TGI [11]: 810 nM | GI50 [11]: 363 nM | CC50 [11]: 1980 nM | GI50 [12]: 960 nM | TGI [12]: 1960 nM | CC50 [12]: 4260 nM | GI50 [13]: 1770 nM | TGI [13]: 3330 nM | CC50 [13]: 5070 nM | GI50 [14]: 1930 nM | TGI [14]: 3320 nM | CC50 [14]: 5280 nM

CC[C@@H](C)[C@@H](NC(=O)[C@H](CCCN)NC(=O)[C@H]1CCCN1C(=O)[C@H](NC(=O)[C@@H](NC(=O)[C@@H](NC(=O)[C@H](NC(=O)CCCC(C)C)C(C)C)[C@@H](C)O)C(C)C)C(C)C)C(=O)N[C@H]1C(=O)N[C@H]([C@H](C)CC)C(=O)N[C@H](C(C)C)C(=O)N[C@@H](Cc2ccccc2)C(=O)NCC(=O)N[C@@H](C(C)C)C(=O)O[C@H]1C
GI50 [1]: 748 nM | GI50 ([1]; read-out: GI50): 1640 nM | CC50 [1]: 361 nM | LC50 [2]: 1460 nM | TGI [2]: 2100 nM | GI50 [2]: 1630 nM | GI50 [3]: 1840 nM | TGI [3]: 1850 nM | CC50 [3]: 1680 nM | CC50 [4]: 526 nM | GI50 [5]: 465 nM | GI50 ([5]; read-out: GI50): 722 nM | CC50 [5]: 308 nM | TGI [6]: 1700 nM | GI50 [6]: 1390 nM | CC50 [6]: 1780 nM | TGI [7]: 1160 nM | GI50 [7]: 1410 nM | CC50 [7]: 953 nM | GI50 [8]: 830 nM | TGI [8]: 1020 nM | CC50 [8]: 362 nM | GI50 [9]: 1830 nM | LC50 (concentration giving 50% net cell kill) [9]: 1450 nM | TGI [9]: 2860 nM | GI50 [10]: 2260 nM | TGI [10]: 2120 nM | CC50 [10]: 775 nM | TGI [11]: 1640 nM | GI50 [11]: 1660 nM | CC50 [11]: 683 nM | GI50 [12]: 2740 nM | TGI [12]: 2780 nM | CC50 [12]: 1420 nM | CC50 [13]: 1810 nM | GI50 [14]: 2530 nM | TGI [14]: 3040 nM | CC50 [14]: 1970 nM
